Experimental data taken from ChEMBL document CHEMBL1140190, “Phenolic constituents of Amorpha fruticosa that inhibit NF-kappaB activation and related gene expression” (J Nat Prod, 2008).
The source made the active and inactive calls. The calls are words filed in the database; no cut-off is given here.

Experiments:
[1] = Inhibition of TNF-alpha-induced NF-kappaB activation in human HeLa cells by SEAP reporter gene assay; format: cell-based
Method in brief: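 HeLa cells transiently transfected with an 8×κB-SEAP reporter plasmid, seeded at 5 × 10^4 cells/well, 3 h at 37 °C. Compounds in DMSO (final 0.01%) with TNF-α 10 ng mL-1 for 24 h. Supernatant heat-treated 65 °C 10 min, substrate p-nitrophenyl phosphate, 37 °C 4 h, absorbance 405 nm. Means ± SD, three experiments.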

[2] = Inhibition of LPS-induced NF-kappaB activation in mouse RAW264.7 cells by SEAP reporter gene assay; format: cell-based
Method in brief: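 RAW264.7 cells transiently transfected with a plasmid carrying eight κB elements driving SEAP, seeded at 5 × 10^4 cells/well, 3 h at 37 °C. Compounds in DMSO (final 0.01%) plus LPS 1 µg mL-1 for 24 h. Supernatant heated 65 °C 10 min, then SEAP buffer and p-nitrophenyl phosphate, 37 °C 4 h, OD 405 nm. Means ± SD of three experiments.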

MCF7 [3] = experiment: Inhibition of TNF-alpha-induced NF-kappaB DNA binding activity in human MCF7 cells by electrophoretic shift mobility assay; format: cell-based
Method in brief: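 MCF-7 cells at 70% confluence preincubated 30 min with compounds (DMSO final 0.001%), then TNF-α 20 ng mL-1 for 60 min. Nuclear extracts from hypotonic swelling and high-salt extraction, bound 20 min at room temperature to a 32P end-labeled NF-κB oligonucleotide. Excess unlabeled NF-κB and AP-1 oligonucleotides served as competitors.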

MCF7 [4] = experiment: Suppression of TNF-alpha-induced expression of iNOS in human MCF7 cells at 3 uM by Western blot analysis; format: functional, cell-based
Method in brief: (§1)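 MCF-7 cells plated at 70% confluence and kept overnight at 37 °C. Compound (DMSO final 0.001%) added for 30 min, then TNF-α 20 ng mL-1 for 24 h. Total lysates run on 10% SDS-PAGE and blotted, primary antibody overnight at 4 °C, ECL detection, α-tubulin as loading control.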

MCF7 [5] = experiment: Suppression of TNF-alpha-induced expression of iNOS in human MCF7 cells at 10 uM by Western blot analysis; format: functional, cell-based; method in brief: as §1
MCF7 [6] = experiment: Blockade of TNF-alpha-induced COX2 induction in human MCF7 cells by Western blot analysis; format: functional, cell-based
Method in brief: (§2)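 MCF-7 cells plated at 70% confluence and incubated overnight at 37 °C. Pretreated 30 min with compounds in DMSO (final DMSO 0.001%), then stimulated with TNF-α (20 ng mL-1) for 24 h. Total lysates in NP-40 lysis buffer were resolved by 10% SDS-PAGE and immunoblotted with specific antibodies (1:1000, overnight, 4 °C). ECL detection with α-tubulin as loading control.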

MCF7 [7] = experiment: Induction of apoptosis in human MCF7 cells assessed as down regulation of cIAP1 by Western blot analysis; format: functional, cell-based; method in brief: as §2
MCF7 [8] = experiment: Induction of apoptosis in human MCF7 cells assessed as down regulation of cIAP2 by Western blot analysis; format: functional, cell-based; method in brief: as §2
MCF7 [9] = experiment: Induction of apoptosis in human MCF7 cells assessed as suppression of MMP9 by Western blot analysis; format: functional, cell-based; method in brief: as §2

IC50 [1] [nM] | IC50 [2] [nM] | SMILES | Activity (MCF7 [3]) | Activity (MCF7 [4]) | Activity (MCF7 [5]) | Activity (MCF7 [6]) | Activity (MCF7 [7]) | Activity (MCF7 [8]) | Activity (MCF7 [9])
1750 | 3020 | COc1c(CC=C(C)C)c(O)cc(CCc2ccccc2)c1C(=O)O |  |  |  |  |  |  | 
840 | 4170 | COc1cc(CCc2ccccc2)c(C(=O)O)c(O)c1CC=C(C)C [AMORFRUTIN A] | Dose-dependent effect | Active | Active |  |  |  | 
260 | 680 | CC(C)=CCC/C(C)=C/Cc1c(O)cc(/C=C/c2ccccc2)cc1O [AMORPHASTILBOL] |  |  |  |  |  |  | 
1030 | 1830 | CC(C)=CCC/C(C)=C/Cc1c(O)ccc(C(=O)/C=C/c2ccc(O)cc2)c1O [XANTHOANGELOL] |  |  |  |  |  |  | 
1560 | 3140 | CC(C)=CCC/C(C)=C/Cc1c(O)cc(CCc2ccccc2)c(C(=O)O)c1O |  |  |  |  |  |  | 
2120 | 7650 | COC1=CC(=O)[C@]2(C=C1OC)OC[C@H]1Oc3c4c(cc(O)c3C(=O)[C@H]12)OC(C)(C)C=C4 | Dose-dependent effect | Active | Active | Active | Active | Active | Active
1130 | 2440 | COc1c(C/C=C(\C)CCC=C(C)C)c(O)cc(CCc2ccccc2)c1C(=O)O |  |  |  |  |  |  | 
190 | 4210 | COc1cc2c(cc1OC)[C@]1(O)C(=O)c3c(O)cc4c(c3O[C@@H]1CO2)C=CC(C)(C)O4 |  |  |  |  |  |  | 

SMILES | IC50 [1] [nM] | IC50 [2] [nM] | Activity (MCF7 [3]) | Activity (MCF7 [4]) | Activity (MCF7 [5]) | Activity (MCF7 [6]) | Activity (MCF7 [7]) | Activity (MCF7 [8]) | Activity (MCF7 [9])
COC1=CC(=O)[C@]2(C=C1OC)OC[C@H]1Oc3c(ccc4c3C=CC(C)(C)O4)C(=O)[C@H]12 [AMORPHISPIRONONE] | 7390 | 13900 |  |  |  |  |  |  | 
COc1cc2c(cc1OC)[C@]1(O)C(=O)c3ccc4c(c3O[C@@H]1CO2)C=CC(C)(C)O4 [TEPHROSIN] | 110 | 2000 | Dose-dependent effect | Active | Active | Active | Active | Active | Active
CC1=C(O)C(=O)C=C2C1=CC=C1[C@@]2(C)CC[C@@]2(C)[C@@H]3C[C@](C)(C(=O)O)CC[C@]3(C)CC[C@]12C [CELASTROL] | 150 | 300 |  |  |  |  |  |  | 
COc1cc2c(cc1OC)[C@@H]1C(=O)c3ccc4c(c3O[C@@H]1CO2)C=CC(C)(C)O4 [DEGUELIN] | 220 | 1750 |  |  |  |  |  |  | 
